# Results reported in ChEMBL document CHEMBL4699630, “Discovery of novel pyrazolo[3,4-b]pyridine scaffold-based derivatives as potential PIM-1 kinase inhibitors in breast cancer MCF-7 cells” (Bioorg Med Chem, 2020).
# Legend:
# MCF7 [1] = assay: Cytotoxicity against ERalpha-dependent human MCF7 cells assessed as reduction in cell viability incubated for 48 hrs by MTT assay; type: functional, cell-based; settings: MCF7, 48 h
# Summary of the method: (§1)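 Cells grown by standard culture protocols, then exposed for 48 h to serial concentrations (0.1, 1, 10, 100, 1000; unit not given) of each compound. Survival read by absorbance at 570 nm and expressed as % viability = A sample/A control ×100. IC50 fitted from concentration versus % survival; mean ± SEM of three independent values.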
# MDA-MB-231 = assay: Cytotoxicity against Non-ERalpha-dependent human MDA-MB-231 cells assessed as reduction in cell viability incubated for 48 hrs by MTT assay; type: functional, cell-based; settings: MDA-MB-231, 48 h; summary of the method: as §1
# MCF-10A = assay: Cytotoxicity against human MCF-10A cells assessed as reduction in cell viability incubated for 48 hrs by MTT assay; type: cell-based; summary of the method: as §1
# [2] = target: Serine/threonine-protein kinase pim-1 (Homo sapiens, UniProt P11309); assay: Inhibition of recombinant human GST-tagged PIM1 by ELISA
# Summary of the method: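 PIM-1 kinase activity measured with the HTScan Pim-1 kinase assay kit, following the kit instructions. Compounds dissolved in DMSO and tested at four serial concentrations; IC50 derived from these.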
# MCF7 [3] = assay: Induction of apoptosis in human MCF7 cells assessed as early apoptotic cells at 5.61 uM incubated for 48 hrs by Annexin V-FITC/propidium iodide staining based flow cytometric analysis (reference value: 0.43 %); type: functional
# MCF7 [4] = assay: Induction of apoptosis in human MCF7 cells assessed as late apoptotic cells at 5.61 uM incubated for 48 hrs by Annexin V-FITC/propidium iodide staining based flow cytometric analysis (reference value: 0.16 %); type: functional
# MCF7 [5] = assay: Induction of apoptosis in human MCF7 cells assessed as necrotic cells at 5.61 uM incubated for 48 hrs by Annexin V-FITC/propidium iodide staining based flow cytometric analysis (reference value: 1.05 %); type: functional
# MCF7 [6] = assay: Induction of cell cycle arrest in human MCF7 cells assessed as accumulation of cells at preG1 phase at 5.61 uM incubated for 48 hrs by propidium iodide staining based flow cytometric analysis (reference value: 1.64 %); type: functional
# MCF7 [7] = assay: Induction of cell cycle arrest in human MCF7 cells assessed as accumulation of cells at G0/G1 phase at 5.61 uM incubated for 48 hrs by propidium iodide staining based flow cytometric analysis (reference value: 43.92 %); type: functional
# MCF7 [8] = assay: Induction of cell cycle arrest in human MCF7 cells assessed as accumulation of cells at G2/M phase at 5.61 uM incubated for 48 hrs by propidium iodide staining based flow cytometric analysis (reference value: 12.26 %); type: functional
# [9] = Upregulation of P53 gene expression in human MCF7 cells at 5.61 uM incubated for 48 hrs by RT-PCR analysis relative to control; type: functional
# [10] = Upregulation of MDM2 gene expression in human MCF7 cells at 5.61 uM incubated for 48 hrs by RT-PCR analysis relative to control; type: functional
# [11] = Upregulation of PUMA gene expression in human MCF7 cells at 5.61 uM incubated for 48 hrs by RT-PCR analysis relative to control; type: functional
# MCF7 [12] = assay: Induction of apoptosis in human MCF7 cells assessed as fold increase in caspase-3 gene expression at 5.61 uM incubated for 48 hrs by RT-PCR analysis relative to control; type: functional
# MCF7 [13] = assay: Induction of apoptosis in human MCF7 cells assessed as fold increase in caspase-9 gene expression at 5.61 uM incubated for 48 hrs by RT-PCR analysis relative to control; type: functional
# MCF7 [14] = assay: Induction of apoptosis in human MCF7 cells assessed as fold decrease in BCL2 gene expression at 5.61 uM incubated for 48 hrs by RT-PCR analysis relative to control; type: functional
# [15] = Downregulation of PIM1 gene expression in human MCF7 cells at 5.61 uM incubated for 48 hrs by RT-PCR analysis relative to control; type: functional
# MCF7 [16] = assay: Induction of apoptosis in human MCF7 cells assessed as increase in total apoptotic cells at 5.61 uM incubated for 48 hrs by Annexin V-FITC/propidium iodide staining based flow cytometric analysis relative to control; type: functional
# MCF7 [17] = assay: Induction of apoptosis in human MCF7 cells assessed as increase in necrotic cells at 5.61 uM incubated for 48 hrs by Annexin V-FITC/propidium iodide staining based flow cytometric analysis relative to control; type: functional
# Serine/threonine-protein kinase pim-1, sequence (P11309 whole entry): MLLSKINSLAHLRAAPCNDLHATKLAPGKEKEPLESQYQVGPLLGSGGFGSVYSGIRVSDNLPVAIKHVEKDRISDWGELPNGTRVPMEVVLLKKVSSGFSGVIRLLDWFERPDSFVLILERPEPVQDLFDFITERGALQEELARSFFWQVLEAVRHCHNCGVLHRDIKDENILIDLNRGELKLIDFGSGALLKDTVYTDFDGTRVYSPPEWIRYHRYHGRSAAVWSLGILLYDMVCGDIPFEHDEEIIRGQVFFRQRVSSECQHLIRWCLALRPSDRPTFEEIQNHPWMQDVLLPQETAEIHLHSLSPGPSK
smiles,measurement,setting,value
N#Cc1c(-c2ccccc2Cl)c2c(nn3c4ccc5ccccc5c4nnc23)[nH]c1=O,IC50,MCF7 [1],≥ 50 µM
same,IC50,MDA-MB-231,9.76 µM
CCOC(=O)c1nnc2c3c(-c4ccccc4Cl)c(C#N)c(=O)[nH]c3nn2c1O,IC50,MCF7 [1],5.61 µM
same,IC50,MDA-MB-231,38.7 µM
same,IC50,MCF-10A,46.8 µM
same,IC50,[2],0.026 µM
same,Activity,MCF7 [3],3.93%
same,Activity,MCF7 [4],16.29%
same,Activity,MCF7 [5],11.03%
same,Activity,MCF7 [6],31.25%
same,Activity,MCF7 [7],35.66%
same,Activity,MCF7 [8],34.58%
same,fold change (FC),[9],4.2
same,fold change (FC),[10],3.9
same,fold change (FC),[11],6.32
same,fold change (FC),MCF7 [12],7.9
same,fold change (FC),MCF7 [13],6.56
same,fold change (FC),MCF7 [14],0.41
same,fold change (FC),[15],0.25
same,fold change (FC),MCF7 [16],19.17
same,fold change (FC),MCF7 [17],10.5
Cn1nc(N)c2c(-c3ccc(-c4c(C#N)c(N)nc5c4c(N)nn5C)cc3)c(C#N)c(N)nc21,IC50,MCF7 [1],≥ 50 µM
same,IC50,MCF-10A,≥ 50 µM
N#Cc1c(N)nc(Sc2ccccc2)c(C#N)c1-c1ccc(-c2c(C#N)c(N)nc(Sc3ccccc3)c2C#N)cc1,IC50,MCF7 [1],16.8 µM
same,IC50,MCF-10A,48.7 µM
CC(=O)c1nnc2c3c(-c4ccccc4Cl)c(C#N)c(O)nc3nn2c1C,IC50,MCF7 [1],14.8 µM
same,IC50,MDA-MB-231,20.8 µM
N#Cc1c(-c2ccccc2Cl)c2c(N/N=C3\C=CC(=O)c4ccccc43)n[nH]c2[nH]c1=O,IC50,MCF7 [1],8.71 µM
same,IC50,MDA-MB-231,≥ 50 µM
same,IC50,MCF-10A,≥ 50 µM
same,IC50,[2],0.095 µM
Cn1nc(N)c2c(-c3ccccc3Cl)c(C#N)c(N)nc21,IC50,MCF-10A,53.7 µM
N#Cc1c(-c2ccccc2Cl)c2c(nn3c4ccc(O)cc4nnc23)[nH]c1=O,IC50,MCF7 [1],10 µM
same,IC50,MDA-MB-231,24.7 µM
same,IC50,MCF-10A,≥ 50 µM
same,IC50,[2],0.112 µM
N#Cc1c(N)nc2nn3c4ccc5ccccc5c4nnc3c2c1-c1ccc(-c2c(C#N)c(N)nc3nn4c(nnc5ccc6ccccc6c54)c23)cc1,IC50,MCF7 [1],11.4 µM
same,IC50,MDA-MB-231,43.7 µM
N#Cc1nnc2c3c(-c4ccccc4Cl)c(C#N)c(O)nc3nn2c1O,IC50,MCF7 [1],27.5 µM
same,IC50,MDA-MB-231,10.6 µM
N#Cc1nnc2c3c(-c4ccccc4Cl)c(C#N)c(=O)[nH]c3nn2c1N,IC50,MCF7 [1],6.98 µM
same,IC50,MDA-MB-231,≥ 50 µM
same,IC50,MCF-10A,≥ 50 µM
same,IC50,[2],0.043 µM
N#Cc1c(N)nc2[nH]nc(N)c2c1-c1ccccc1Cl,IC50,MCF7 [1],36.6 µM
same,IC50,MCF-10A,20.6 µM
N#Cc1c(N)nc2[nH]nc(N)c2c1-c1ccc(-c2c(C#N)c(N)nc3[nH]nc(N)c23)cc1,IC50,MCF7 [1],17.9 µM
same,IC50,MDA-MB-231,35.7 µM
same,IC50,MCF-10A,43.6 µM
N#Cc1c(O)nc2nn3c4cc(O)ccc4nnc3c2c1-c1ccccc1Cl,IC50,MCF7 [1],9.12 µM
same,IC50,MDA-MB-231,39.5 µM
same,IC50,MCF-10A,≥ 50 µM
same,IC50,[2],0.087 µM
O=c1[nH]cc(F)c(=O)[nH]1 [FLUOROURACIL],IC50,MCF7 [1],5.8 µM
same,IC50,MDA-MB-231,15.7 µM
same,IC50,MCF-10A,39.7 µM
N#Cc1c(N)nc2[nH]nc(N)c2c1-c1cccc(Cl)c1,IC50,MCF7 [1],≥ 50 µM
